Results reported in PubChem BioAssay AID1885 (Broad Institute, 2009).
Among all 300,000 compounds or so, about 4,400 (1.5%) were called active.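 Rule for the calls: active = mean inhibition across valid replicates above about 55% (limit read from the data); inconclusive = mean below that limit but half or more replicates reach it; inactive = mean below it, under half of replicates reach it.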 Only a selection was taken, and actives are over-represented in it overall.

Test: Trypanosoma cruzi replication blockers in host cells – luminescence, NIH3T3 host cells, primary screen (AID 1885);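 note: signal also drops with host cell toxicity which is not excluded here; 0% = plate median of DMSO wells and 100% = zero luminescence signal; higher percent means less beta-gal luminescence so fewer parasites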
Details: T. cruzi beta-gal in NIH3T3, luminescence, 90 h; stronger effect = higher value; concentration not given here
Outline: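 Assay system: NIH/3T3 fibroblasts plus reporter T. cruzi. Amount: NIH/3T3 cells, 5,000 per well. Buffer or medium: DMEM, 2% fetal bovine serum. Doses: compound pinned at 50 nL/well, DMSO. Schedule: ≥90 h infection period, 3 h prior cell attachment. Signal: luminescent β-galactosidase signal after 60 min lysis. Read-out: parasite load inhibition, %.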
With `Cc1ccc(Cc2nnc(SCC(=O)Nc3ccc(C)cc3C)[nH]c2=O)cc1` the inhibition was -8.53% (inactive). In the case of `CC(C)(C)NC(=O)CN1CCC(NC(=O)C23CC4CC(CC(C4)C2)C3)CC1`, the inhibition is reported as 26.6% (inactive). With `CCc1noc(C)c1C(=O)Oc1ccc(N(C)S(=O)(=O)c2ccc(C)c(C)c2)cc1` the inhibition was 31% (inactive). With `COc1ccccc1CN1CCCC(N2CCN(c3ccc(F)cc3)CC2)C1` (stereo not given) the inhibition was 57.3% (active). For `CC(Oc1ccccc1[N+](=O)[O-])C(=O)N/N=C/c1ccoc1` (stereo not given), the inhibition was -8.31% (inactive). With `COc1ccc(CCNC(=O)C2CCCN(Cc3nc(-c4cccc(Cl)c4)oc3C)C2)cc1OC` (stereo not given) the inhibition was 61.6% (active). With `COc1ccc(C(C)NC(=O)C2CCCC2)cc1` (stereo not given) the inhibition was -4.14% (inactive). With `Cc1ccc(-c2nnc(SCC(=O)N/N=C/c3cccs3)n2-c2ccc(C)cc2)cc1` the inhibition was 12.8% (inactive). With `CCCCCC(=O)N1CCN(S(=O)(=O)c2ccc3c(c2)OCCCO3)CC1` the inhibition was -5.19% (inactive). In the case of `COc1nc(N=C(N)N)nc2c(C)cccc12`, the inhibition is reported as 44.2% (inactive). With `COc1ccc(Cl)cc1NS(=O)(=O)c1cccc(C(=O)NC2CCC(O)CC2)c1` (stereo not given) the inhibition was 3.45% (inactive). With `CC1CCCCN1S(=O)(=O)c1ccc(C(=O)Nc2nnc(-c3cccs3)o2)cc1` (stereo not given) the inhibition was 43.1% (inactive). With `OC(CNCC1CCCO1)Cn1c2ccc(Br)cc2c2cc(Br)ccc21` (stereo not given) the inhibition was 55.2% (active). With `Cc1nnc(SCC(=O)N2c3ccccc3C(C)(c3ccc(Cl)cc3)CC2(C)C)s1` (stereo not given) the inhibition was 37.3% (inactive). For `CC1(c2cccc([N+](=O)[O-])c2)CC(C)(C)N(C(=O)c2ccccc2)c2ccccc21` (stereo not given), the inhibition was 37.9% (inactive). With `O=C(NCC(c1cccs1)N1CCOCC1)c1cc(Cl)ccc1[N+](=O)[O-]` (stereo not given) the inhibition was -4.39% (inactive). For `CCCCCCCCCCOC(=O)Cn1c(COc2cccc(OC)c2)[n+](C)c2ccccc21`, the inhibition was 65.1% (active). For `CCc1ccc(S(=O)(=O)N/N=C\c2ccc([N+](=O)[O-])o2)cc1`, the inhibition was 19% (inactive). For `COc1c(C)c2c(c(O)c1C/C=C(\C)CCC(=O)O)C(=O)OC2`, the inhibition was 62.2% (active). In the case of `O=C(OCCOCn1cc(Br)c(=O)[nH]c1=O)c1ccccc1`, the inhibition is reported as -6.18% (inactive). With `CN(C)CCN(C(=O)C1CCCCC1)c1nc2cc3c(cc2s1)OCO3` the inhibition was 28.7% (inactive). For `COc1ccccc1NC(=O)CN1CCN(S(=O)(=O)c2ccc(Br)cc2)CC1`, the inhibition was 8.31% (inactive). For `O=C(Nc1ccccc1Cl)N1CCN(c2ccc3nncn3n2)CC1`, the inhibition was -2.95% (inactive). With `Cc1cc(C)nc(N/N=C/c2ccc([N+](=O)[O-])o2)n1` the inhibition was 26.9% (inactive). For `COc1ccccc1NS(=O)(=O)c1ccc(C)c(C(=O)NCC(c2ccco2)N(C)C)c1` (stereo not given), the inhibition was 4.14% (inactive). With `COc1ccc(C(=O)NC(=S)N2CCCCC2c2cccnc2)cc1OC` (stereo not given) the inhibition was 57.2% (active). For `Cc1nn(C)cc1S(=O)(=O)N1CCN(c2ccc(F)cc2)CC1`, the inhibition was 2.42% (inactive). With `COc1ccc(NC(=O)CSc2nc(NS(=O)(=O)c3ccc(C)cc3)cc(=O)[nH]2)cc1` the inhibition was 7.86% (inactive). In the case of `COc1ccc(NC(=S)NCC2CCN(c3ccc(OC)cc3)C2)cc1` (stereo not given), the inhibition is reported as 6.37% (inactive). With `CN1CCN(c2ccc(S(=O)(=O)Nc3ccccc3)cc2[N+](=O)[O-])CC1` the inhibition was 18.5% (inactive). With `Brc1cnc2ccccc2c1N1CCCCC1` the inhibition was 0.276% (inactive). In the case of `COc1ccccc1C(=O)COC(=O)CSCC(=O)Nc1cc(C)on1`, the inhibition is reported as -6.4% (inactive). For `COc1ccc(CN2CCCC(CNC(=O)c3ccc(F)cc3)C2)cc1OC` (stereo not given), the inhibition was 45.9% (inactive). In the case of `Cc1ccc(Nc2c3c(nc4ccccc24)CCC3)cc1`, the inhibition is reported as 39.2% (inactive). For `O=C(Nc1cccc(-c2nc3ncccc3o2)c1)c1ccco1`, the inhibition was 69.4% (active). For `CCOC(=O)COc1ccc([N+](=O)[O-])cc1`, the inhibition was -3.58% (inactive). In the case of `Cc1ccc(C(C)(C)C)c(OCCCCN2CCCC2)c1`, the inhibition is reported as 27.7% (inactive). In the case of `COc1ccc(C(=O)C2CCCN(Cc3ccc4nonc4c3)C2)c(C)c1` (stereo not given), the inhibition is reported as 20% (inactive). In the case of `CCCCNC(=O)N1CCCC(N(C)CCc2ccc(OC)c(OC)c2)C1` (stereo not given), the inhibition is reported as 37.8% (inactive). In the case of `OCC(O)CN(c1ccccc1)c1ccccc1` (stereo not given), the inhibition is reported as -11.6% (inactive). With `CC(C)CCNc1nc(N2CCCC2)c2c(c1C#N)CCN(C)C2` the inhibition was 58.4% (active). With `COc1cccc(NC(=O)CN(C)C(=O)CSC(=S)N2CCCC2)c1` the inhibition was -6.94% (inactive). In the case of `O=C(CCC1CCCN(Cc2ccc(O)c(Cl)c2)C1)NCc1ccccc1F` (stereo not given), the inhibition is reported as 65.4% (active). For `COC(=O)C(C)Sc1ccc2nnc(-c3cccc(F)c3)n2n1` (stereo not given), the inhibition was 19% (inactive). With `COc1ccc(NC(=O)CSc2nnc(Cc3ccccc3)c(=O)n2N)cc1` the inhibition was -3.84% (inactive). With `COCCCn1c(SCC(=O)Nc2oc(C)c3c(C)n[nH]c(=O)c23)nc2sc3c(c2c1=O)CCC3` the inhibition was 2.14% (inactive). With `CC(C)CN(C(=O)COC(=O)c1ccc2ccccc2c1)c1c(N)n(Cc2ccccc2)c(=O)[nH]c1=O` the inhibition was 2.62% (inactive). In the case of `COc1cc(Br)c(-c2sc(Nc3ccccc3)n[n+]2-c2ccccc2)cc1OC`, the inhibition is reported as 0.144% (inactive). In the case of `Cc1c(C)n(Cc2ccc(Cl)cc2)c2ccc(C(=O)NCCCN3CCOCC3)cc12`, the inhibition is reported as 12.7% (inactive). In the case of `CCCc1nc2c(c(=O)c3ccccc3n2C)c(=O)n1-c1cc(C)cc(C)c1`, the inhibition is reported as 34.2% (inactive). With `O=C(NNS(=O)(=O)c1ccc(F)cc1)C1CCCCC1` the inhibition was -13.6% (inactive). For `O=C(CSc1ncnc2c1oc1ccccc12)NC1CCCC1`, the inhibition was 9.78% (inactive). For `CCCCCCCNC(=O)C1(CC2CC(c3cccc(Br)c3)=NO2)CCN(C(=O)c2cc(OCC)c(OCC)c(OCC)c2)CC1` (stereo not given), the inhibition was 28.4% (inactive). In the case of `O=C(Nc1nc2ccc([N+](=O)[O-])cc2s1)c1ccc(S(=O)(=O)N2CCCc3ccccc32)cc1`, the inhibition is reported as 73.8% (active). With `COc1ccc(NC(=O)CN(C)C(=O)c2ccc(NC3CC3)c([N+](=O)[O-])c2)cc1` the inhibition was -6.67% (inactive). In the case of `CCN(CC)CCN(C(=O)c1cc(Cl)sc1Cl)c1nc2cc3c(cc2s1)OCO3`, the inhibition is reported as 33.9% (inactive). In the case of `CC(NC(=O)COC(=O)c1ccc2c(c1)OCO2)c1ccccc1` (stereo not given), the inhibition is reported as -10.2% (inactive). With `COc1ccc2oc(=O)cc(-c3cc4ccccc4o3)c2c1` the inhibition was 0.932% (inactive). In the case of `CNC(=S)N/N=C/c1ccc(N2CCOCC2)s1`, the inhibition is reported as 57.6% (active). With `CC(C)Oc1c(Br)cc(Br)cc1/C=N/NC(N)=S` the inhibition was 66.9% (active).
